Results from different studies.
Target: Phosphatidylinositol 5-phosphate 4-kinase type-2 gamma (PIP4K2C, Homo sapiens, UniProt Q8TBX8)
One construct used (Q8TBX8 1-421): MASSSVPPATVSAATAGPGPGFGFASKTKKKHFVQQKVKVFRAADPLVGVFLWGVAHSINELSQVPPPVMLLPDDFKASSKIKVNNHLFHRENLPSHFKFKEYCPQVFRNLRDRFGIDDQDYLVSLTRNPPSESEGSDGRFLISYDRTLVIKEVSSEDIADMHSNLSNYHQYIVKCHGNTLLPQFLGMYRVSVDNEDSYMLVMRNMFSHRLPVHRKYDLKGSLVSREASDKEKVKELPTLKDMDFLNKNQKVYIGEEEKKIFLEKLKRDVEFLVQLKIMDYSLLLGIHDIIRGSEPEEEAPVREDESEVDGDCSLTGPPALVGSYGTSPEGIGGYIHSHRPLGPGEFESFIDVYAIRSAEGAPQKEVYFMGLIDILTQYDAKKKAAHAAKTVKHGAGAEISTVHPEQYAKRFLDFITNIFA

The remaining binding of COc1ncc2cc3ccccc3nc2c1C#N is reported as 100% (cell-free assay; competition with immobilised ligand; 5 µM).
The remaining binding of CC1CCCN1c1nccc(-c2cnn3ncccc23)n1 (stereo not shown) is reported as 100% (binding; 1 µM).
The remaining binding of O=C(c1ccc(Nc2ncc(Cl)c(-c3ccc(Cl)s3)n2)cc1)N1CCC(N2CCCC2)CC1 is reported as 5.9% (binding; competition with immobilised ligand; 1 µM).
With COc1cnc(Nc2cccc(S(N)(=O)=O)c2)nc1N1CCN(c2ccccc2)C(=O)C1 the remaining binding was 0.95% (binding; competition with immobilised ligand; 1 µM).
With N[C@@H]1CCN(c2nccc(-c3cnn4ncccc34)n2)C1 the remaining binding was 64% (binding; 1 µM).
The remaining binding of CNC(=O)[C@@H]1CC[C@@H](n2c(-c3ccc4cnccc4c3)nc3ccc(C(=O)NCc4cccc(C(N)=O)c4)cc32)C1 is reported as 91% (binding; competition with immobilised ligand; 1 µM).
The remaining binding of Cc1nc(NC(=O)N2CCC[C@H]2C(N)=O)sc1-c1ccnc(C(C)(C)C(F)(F)F)c1 is reported as 100% (binding; competition with immobilised ligand; 10 µM).
For CN(CCCC(F)(F)F)c1nccc(-c2cnn3ncccc23)n1, the remaining binding was 100% (binding; 1 µM).
The remaining binding of CC(C)CC(=O)N1CCc2nc(-c3ccc(Br)cc3)nc(N(C)Cc3ccccc3)c2C1 is reported as 96% (cell-free assay; competition with immobilised ligand; 0.1 µM).
CN(C)c1nccc(-c2cnn3ncccc23)n1 gave a remaining binding of 100% (binding; 1 µM).
For Cc1c(NC(=O)c2cc(C(N)=O)nc3cc(F)ccc23)c(C(F)(F)F)nn1Cc1ccc(C(C)(C)C)cc1, the remaining binding was 76% (cell-free assay; competition with immobilised ligand; 1 µM).
C[C@@H]1CCN(c2nccc(-c3cnn4ncccc34)n2)C1 has a remaining binding of 40% (binding; 1 µM).
With CC(=O)N1CCC(c2ccc(C(=O)NC3=NCCN3)cc2C(F)(F)F)CC1 the remaining binding was 94% (cell-free assay; competition with immobilised ligand; 1 µM).
O=C(NCCCN1CCOCC1)c1ccc(Nc2ncc(Cl)c(-c3ccc(Cl)s3)n2)cc1 has a remaining binding of 15% (binding; competition with immobilised ligand; 1 µM).
With CCS(=O)(=O)c1cc2cc(C[C@](O)(CC(C)(C)c3ccc(F)cc3C(N)=O)C(F)(F)F)[nH]c2cn1 the remaining binding was 100% (cell-free assay; competition with immobilised ligand; 1 µM).
CCN1CCN(Cc2ccc(C(=O)Nc3ccc(C)c(Oc4ccc5c(c4)CC(=O)N5)c3)cc2C(F)(F)F)CC1 gave a remaining binding of 100% (binding; competition with immobilised ligand; 1 µM).
c1ccc(N2CCN(Cc3nc4ccccc4[nH]3)CC2)nc1 has a remaining binding of 86% (binding; competition with immobilised ligand; 1 µM).
CN(C)c1ncc(F)c(-c2cnn3ncccc23)n1 gave a remaining binding of 95% (binding; 1 µM).
CNC(=O)c1ccc(Nc2ncc(C(F)(F)F)c(NCc3nccnc3N(C)S(C)(=O)=O)n2)cc1 has a remaining binding of 40% (cell-free assay; competition with immobilised ligand; 0.1 µM).
With O=C(Nc1c[nH]nc1C(=O)NC1CCNCC1)c1cc(F)cc(F)c1 the remaining binding was 76% (binding; competition with immobilised ligand; 1 µM).
For NS(=O)(=O)c1cc(NC(=O)Cc2ccccc2)ccc1Oc1cccc(Cl)c1, the remaining binding was 100% (cell-free assay; competition with immobilised ligand; 1 µM).
With O=C(NCCCN1CCOCC1)c1ccc(Nc2nccc(-c3cc4ccccc4s3)n2)cc1 the remaining binding was 1.9% (binding; competition with immobilised ligand; 1 µM).
